ChEMBL document CHEMBL1165965, “Synthesis and structure-activity relationships of 1,2,3,4-tetrahydropyrido[2,3-b]pyrazines as potent and selective inhibitors of the anaplastic lymphoma kinase” (Bioorg Med Chem, 2010)

Experiments:
[1] = biological target: T1, Serine/threonine-protein kinase DCLK3 (Homo sapiens) (UniProt Q9C098); assay: Inhibition of DCAMKL3 at 1 uM
T1 sequence (whole entry): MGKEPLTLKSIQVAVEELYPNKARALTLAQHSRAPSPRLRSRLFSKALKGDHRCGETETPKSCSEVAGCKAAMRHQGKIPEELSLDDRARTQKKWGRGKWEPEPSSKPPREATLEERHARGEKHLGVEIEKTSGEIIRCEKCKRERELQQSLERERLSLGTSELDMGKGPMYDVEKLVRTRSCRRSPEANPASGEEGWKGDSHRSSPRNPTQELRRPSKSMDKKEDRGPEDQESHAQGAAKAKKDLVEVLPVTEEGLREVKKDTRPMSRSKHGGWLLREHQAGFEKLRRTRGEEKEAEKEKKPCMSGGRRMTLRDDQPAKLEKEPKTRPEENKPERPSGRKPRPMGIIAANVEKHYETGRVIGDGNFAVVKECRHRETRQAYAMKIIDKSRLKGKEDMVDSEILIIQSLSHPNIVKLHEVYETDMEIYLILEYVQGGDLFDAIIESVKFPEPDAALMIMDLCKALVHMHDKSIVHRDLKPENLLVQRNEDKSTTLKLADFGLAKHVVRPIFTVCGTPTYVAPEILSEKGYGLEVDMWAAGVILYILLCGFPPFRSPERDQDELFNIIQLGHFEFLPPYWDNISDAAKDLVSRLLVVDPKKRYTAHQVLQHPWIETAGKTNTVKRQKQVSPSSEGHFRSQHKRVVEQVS

[2] = biological target: 5'-AMP-activated protein kinase catalytic subunit alpha-1 (Homo sapiens) (UniProt Q13131); assay: Inhibition of AMPK-alpha1 at 1 uM
How it was run: (§1)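 Ambit KINOMEscan screen at a single concentration across a 250–400 kinase panel, recorded as percent inhibition. Selectivity was expressed as S(90), the fraction of kinases inhibited >90%.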

[3] = biological target: T2, Rhodopsin kinase GRK1 (Homo sapiens) (UniProt Q15835); assay: Inhibition of GRK1 at 1 uM
T2 sequence (whole entry): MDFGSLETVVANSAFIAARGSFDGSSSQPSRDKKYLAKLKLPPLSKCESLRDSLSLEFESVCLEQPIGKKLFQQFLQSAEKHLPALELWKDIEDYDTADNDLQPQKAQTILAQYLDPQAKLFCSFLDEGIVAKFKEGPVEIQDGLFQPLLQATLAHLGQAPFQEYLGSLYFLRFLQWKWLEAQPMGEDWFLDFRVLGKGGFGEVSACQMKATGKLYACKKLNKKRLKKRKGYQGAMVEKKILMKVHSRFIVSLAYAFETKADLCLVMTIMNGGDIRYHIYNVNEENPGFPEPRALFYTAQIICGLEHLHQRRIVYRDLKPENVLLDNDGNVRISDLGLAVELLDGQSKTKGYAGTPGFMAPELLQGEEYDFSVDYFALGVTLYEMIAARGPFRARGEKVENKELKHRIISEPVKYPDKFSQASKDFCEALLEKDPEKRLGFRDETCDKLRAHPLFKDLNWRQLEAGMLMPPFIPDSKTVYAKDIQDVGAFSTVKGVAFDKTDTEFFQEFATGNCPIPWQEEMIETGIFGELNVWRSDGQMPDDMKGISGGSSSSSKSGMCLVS

[4] = tested on: Tyrosine-protein kinase ABL1 (Homo sapiens), P00519 [Y253F]; assay: Inhibition of ABL1 Y253F mutant at 1 uM; how it was run: as §1
[5] = biological target: Phosphatidylinositol 4-phosphate 5-kinase type-1 alpha (Homo sapiens) (UniProt Q99755); assay: Inhibition of PIP5K1A at 1 uM
[6] = biological target: Cyclin-dependent kinase 2 (Homo sapiens) (UniProt P24941); assay: Inhibition of CDK2 at 1 uM; how it was run: as §1
[7] = biological target: RAF proto-oncogene serine/threonine-protein kinase (Homo sapiens) (UniProt P04049); assay: Inhibition of RAF1 at 1 uM
[8] = biological target: T3, Cyclin-dependent kinase 11A (Homo sapiens) (UniProt Q9UQ88); assay: Inhibition of CDC2L2 at 1 uM
T3 sequence (whole entry): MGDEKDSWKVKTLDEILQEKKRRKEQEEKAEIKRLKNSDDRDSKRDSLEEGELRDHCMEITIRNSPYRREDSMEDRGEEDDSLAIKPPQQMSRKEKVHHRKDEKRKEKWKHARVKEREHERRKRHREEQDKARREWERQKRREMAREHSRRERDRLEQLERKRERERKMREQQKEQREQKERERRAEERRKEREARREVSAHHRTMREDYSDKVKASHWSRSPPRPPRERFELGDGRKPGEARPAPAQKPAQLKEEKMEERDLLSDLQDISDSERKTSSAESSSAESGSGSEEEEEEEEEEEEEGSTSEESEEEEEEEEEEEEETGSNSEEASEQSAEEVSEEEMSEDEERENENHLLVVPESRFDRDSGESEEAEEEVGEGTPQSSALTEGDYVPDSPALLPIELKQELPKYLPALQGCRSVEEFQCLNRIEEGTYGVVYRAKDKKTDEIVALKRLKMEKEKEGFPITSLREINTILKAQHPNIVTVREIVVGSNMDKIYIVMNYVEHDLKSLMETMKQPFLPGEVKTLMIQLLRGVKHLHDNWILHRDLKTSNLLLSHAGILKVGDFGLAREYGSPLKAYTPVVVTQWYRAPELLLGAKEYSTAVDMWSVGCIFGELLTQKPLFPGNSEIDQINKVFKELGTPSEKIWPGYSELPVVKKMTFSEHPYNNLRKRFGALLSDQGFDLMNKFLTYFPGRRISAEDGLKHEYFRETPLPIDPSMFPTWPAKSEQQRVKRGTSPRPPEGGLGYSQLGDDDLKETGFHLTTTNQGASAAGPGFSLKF

[9] = tested on: Epidermal growth factor receptor (Homo sapiens), P00533 [G719S]; assay: Inhibition of EGFR G719S mutant at 1 uM; type: protein assay
How it was run: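 Single-concentration screen using Ambit Bioscience KINOMEscan technology across a panel of 250–400 kinases. Per-kinase inhibition from this screen was summarized as S(90), the fraction of kinases inhibited by more than 90%.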

[10] = biological target: Cyclin-dependent kinase-like 3 (Homo sapiens) (UniProt Q8IVW4); assay: Inhibition of CDKL3 at 1 uM
[11] = tested on: Hepatocyte growth factor receptor (Homo sapiens), P08581 [M1250T]; assay: Inhibition of MET M1250T mutant at 1 uM
[12] = biological target: Calcium/calmodulin-dependent protein kinase type 1D (Homo sapiens) (UniProt Q8IU85); assay: Inhibition of CAMK1D at 1 uM; how it was run: as §1
Calcium/calmodulin-dependent protein kinase type 1D (Homo sapiens), sequence (Q8IU85 whole entry, looked up): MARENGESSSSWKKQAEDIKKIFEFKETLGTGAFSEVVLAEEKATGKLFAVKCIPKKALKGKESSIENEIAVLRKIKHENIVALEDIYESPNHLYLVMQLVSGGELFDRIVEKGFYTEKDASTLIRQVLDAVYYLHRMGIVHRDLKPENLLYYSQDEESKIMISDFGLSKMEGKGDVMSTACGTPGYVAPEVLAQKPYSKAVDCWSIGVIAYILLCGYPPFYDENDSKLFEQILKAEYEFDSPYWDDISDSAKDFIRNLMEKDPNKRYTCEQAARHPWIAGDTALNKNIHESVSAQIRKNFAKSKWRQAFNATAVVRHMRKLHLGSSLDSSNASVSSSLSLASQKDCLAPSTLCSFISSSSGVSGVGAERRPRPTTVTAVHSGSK

Epidermal growth factor receptor (Homo sapiens), P00533 [G719S], sequence (P00533 whole entry G719S): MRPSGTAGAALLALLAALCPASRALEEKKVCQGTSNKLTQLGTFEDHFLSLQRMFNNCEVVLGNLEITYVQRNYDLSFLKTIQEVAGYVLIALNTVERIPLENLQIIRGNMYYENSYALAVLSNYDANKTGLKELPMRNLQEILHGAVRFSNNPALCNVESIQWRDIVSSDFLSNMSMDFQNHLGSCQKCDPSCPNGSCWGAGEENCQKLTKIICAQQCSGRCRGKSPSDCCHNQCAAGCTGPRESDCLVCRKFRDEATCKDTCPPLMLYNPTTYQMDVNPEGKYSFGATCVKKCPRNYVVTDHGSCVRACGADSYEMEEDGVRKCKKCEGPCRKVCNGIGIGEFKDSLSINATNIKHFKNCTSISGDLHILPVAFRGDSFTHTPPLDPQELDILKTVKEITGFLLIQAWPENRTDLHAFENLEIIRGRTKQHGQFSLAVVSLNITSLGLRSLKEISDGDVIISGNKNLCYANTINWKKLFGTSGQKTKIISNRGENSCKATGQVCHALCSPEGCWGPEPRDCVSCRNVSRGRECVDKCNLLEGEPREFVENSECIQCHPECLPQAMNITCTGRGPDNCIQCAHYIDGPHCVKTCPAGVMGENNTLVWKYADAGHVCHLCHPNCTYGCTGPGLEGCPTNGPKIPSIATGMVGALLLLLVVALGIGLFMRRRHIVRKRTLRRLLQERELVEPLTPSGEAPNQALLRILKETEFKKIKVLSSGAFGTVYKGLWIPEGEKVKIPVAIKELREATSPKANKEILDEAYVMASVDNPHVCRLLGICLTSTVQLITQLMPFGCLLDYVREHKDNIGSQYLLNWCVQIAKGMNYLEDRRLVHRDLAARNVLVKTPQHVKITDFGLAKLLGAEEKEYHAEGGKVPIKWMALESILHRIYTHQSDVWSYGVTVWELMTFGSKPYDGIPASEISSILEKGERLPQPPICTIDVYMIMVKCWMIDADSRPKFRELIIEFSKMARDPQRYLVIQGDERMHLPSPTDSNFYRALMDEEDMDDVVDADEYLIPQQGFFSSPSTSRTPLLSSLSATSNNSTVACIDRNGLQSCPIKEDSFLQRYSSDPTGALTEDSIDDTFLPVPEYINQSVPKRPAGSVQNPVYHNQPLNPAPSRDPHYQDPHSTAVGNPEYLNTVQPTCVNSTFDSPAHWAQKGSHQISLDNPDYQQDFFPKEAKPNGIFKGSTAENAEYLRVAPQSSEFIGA
5'-AMP-activated protein kinase catalytic subunit alpha-1 (Homo sapiens), sequence (Q13131 whole entry, looked up): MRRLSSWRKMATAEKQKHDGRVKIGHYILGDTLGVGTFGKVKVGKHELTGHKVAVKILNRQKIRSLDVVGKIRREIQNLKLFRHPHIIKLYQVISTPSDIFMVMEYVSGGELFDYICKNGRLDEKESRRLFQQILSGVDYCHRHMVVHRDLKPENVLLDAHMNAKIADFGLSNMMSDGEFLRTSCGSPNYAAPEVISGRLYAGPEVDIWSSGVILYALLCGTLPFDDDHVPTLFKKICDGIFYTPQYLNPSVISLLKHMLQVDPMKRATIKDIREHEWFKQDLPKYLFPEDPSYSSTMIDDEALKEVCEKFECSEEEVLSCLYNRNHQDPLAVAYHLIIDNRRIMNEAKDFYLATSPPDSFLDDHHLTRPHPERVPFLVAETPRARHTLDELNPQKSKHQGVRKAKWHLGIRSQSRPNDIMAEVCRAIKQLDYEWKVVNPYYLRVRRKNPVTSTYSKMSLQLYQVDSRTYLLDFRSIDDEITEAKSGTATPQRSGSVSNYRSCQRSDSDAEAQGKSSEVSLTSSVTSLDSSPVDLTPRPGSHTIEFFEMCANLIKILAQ
Hepatocyte growth factor receptor (Homo sapiens), P08581 [M1250T], sequence (P08581 whole entry M1250T): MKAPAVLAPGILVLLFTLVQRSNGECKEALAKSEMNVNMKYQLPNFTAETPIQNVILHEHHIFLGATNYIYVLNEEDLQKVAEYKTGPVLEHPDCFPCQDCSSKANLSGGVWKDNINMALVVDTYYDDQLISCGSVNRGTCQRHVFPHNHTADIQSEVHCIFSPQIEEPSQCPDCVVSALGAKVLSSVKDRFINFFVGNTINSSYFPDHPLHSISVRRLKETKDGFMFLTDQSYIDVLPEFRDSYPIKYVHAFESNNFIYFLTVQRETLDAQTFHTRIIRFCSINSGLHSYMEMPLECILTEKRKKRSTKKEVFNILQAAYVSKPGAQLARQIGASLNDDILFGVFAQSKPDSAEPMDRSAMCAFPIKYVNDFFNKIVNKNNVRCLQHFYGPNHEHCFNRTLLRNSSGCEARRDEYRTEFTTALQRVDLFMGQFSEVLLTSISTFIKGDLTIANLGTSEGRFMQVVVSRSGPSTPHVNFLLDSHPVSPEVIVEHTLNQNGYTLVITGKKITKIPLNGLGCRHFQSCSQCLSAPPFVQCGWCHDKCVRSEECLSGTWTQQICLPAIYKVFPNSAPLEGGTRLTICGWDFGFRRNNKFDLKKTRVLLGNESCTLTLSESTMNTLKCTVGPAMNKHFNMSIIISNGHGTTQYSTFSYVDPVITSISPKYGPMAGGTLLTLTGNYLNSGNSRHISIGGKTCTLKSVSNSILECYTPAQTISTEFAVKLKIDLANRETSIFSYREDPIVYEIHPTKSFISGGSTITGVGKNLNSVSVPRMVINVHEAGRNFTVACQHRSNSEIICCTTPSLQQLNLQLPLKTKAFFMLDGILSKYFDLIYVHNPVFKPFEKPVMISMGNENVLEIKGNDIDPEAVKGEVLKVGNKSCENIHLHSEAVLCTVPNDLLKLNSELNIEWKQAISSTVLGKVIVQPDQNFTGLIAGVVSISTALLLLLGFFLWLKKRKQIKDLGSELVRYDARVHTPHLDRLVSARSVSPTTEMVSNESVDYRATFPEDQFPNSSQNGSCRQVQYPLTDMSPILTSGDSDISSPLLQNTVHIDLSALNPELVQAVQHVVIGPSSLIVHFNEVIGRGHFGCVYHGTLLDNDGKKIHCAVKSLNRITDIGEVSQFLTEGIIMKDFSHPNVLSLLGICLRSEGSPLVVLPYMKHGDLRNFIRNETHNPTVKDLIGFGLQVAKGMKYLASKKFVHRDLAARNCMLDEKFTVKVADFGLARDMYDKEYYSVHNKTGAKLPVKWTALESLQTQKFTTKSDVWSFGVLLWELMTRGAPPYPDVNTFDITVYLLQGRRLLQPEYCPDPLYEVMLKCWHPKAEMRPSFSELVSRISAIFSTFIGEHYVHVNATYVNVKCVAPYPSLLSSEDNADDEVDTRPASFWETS
RAF proto-oncogene serine/threonine-protein kinase (Homo sapiens), sequence (P04049 whole entry): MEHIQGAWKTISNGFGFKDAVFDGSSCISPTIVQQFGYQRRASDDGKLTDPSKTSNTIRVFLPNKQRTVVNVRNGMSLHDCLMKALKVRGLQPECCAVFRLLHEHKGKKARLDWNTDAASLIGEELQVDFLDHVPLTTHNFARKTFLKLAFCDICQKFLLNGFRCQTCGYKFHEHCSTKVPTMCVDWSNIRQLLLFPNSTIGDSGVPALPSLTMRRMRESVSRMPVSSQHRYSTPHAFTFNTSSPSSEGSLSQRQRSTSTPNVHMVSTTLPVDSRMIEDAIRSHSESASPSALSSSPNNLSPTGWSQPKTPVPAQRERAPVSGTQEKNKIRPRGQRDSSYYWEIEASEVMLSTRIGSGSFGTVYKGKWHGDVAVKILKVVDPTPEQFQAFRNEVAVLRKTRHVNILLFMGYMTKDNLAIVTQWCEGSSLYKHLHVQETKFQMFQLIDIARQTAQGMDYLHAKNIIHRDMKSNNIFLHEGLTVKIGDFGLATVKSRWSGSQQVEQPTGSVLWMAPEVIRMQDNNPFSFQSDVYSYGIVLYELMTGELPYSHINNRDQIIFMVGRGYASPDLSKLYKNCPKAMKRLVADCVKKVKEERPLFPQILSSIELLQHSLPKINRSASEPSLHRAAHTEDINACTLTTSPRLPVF
Cyclin-dependent kinase-like 3 (Homo sapiens), sequence (Q8IVW4 whole entry, looked up): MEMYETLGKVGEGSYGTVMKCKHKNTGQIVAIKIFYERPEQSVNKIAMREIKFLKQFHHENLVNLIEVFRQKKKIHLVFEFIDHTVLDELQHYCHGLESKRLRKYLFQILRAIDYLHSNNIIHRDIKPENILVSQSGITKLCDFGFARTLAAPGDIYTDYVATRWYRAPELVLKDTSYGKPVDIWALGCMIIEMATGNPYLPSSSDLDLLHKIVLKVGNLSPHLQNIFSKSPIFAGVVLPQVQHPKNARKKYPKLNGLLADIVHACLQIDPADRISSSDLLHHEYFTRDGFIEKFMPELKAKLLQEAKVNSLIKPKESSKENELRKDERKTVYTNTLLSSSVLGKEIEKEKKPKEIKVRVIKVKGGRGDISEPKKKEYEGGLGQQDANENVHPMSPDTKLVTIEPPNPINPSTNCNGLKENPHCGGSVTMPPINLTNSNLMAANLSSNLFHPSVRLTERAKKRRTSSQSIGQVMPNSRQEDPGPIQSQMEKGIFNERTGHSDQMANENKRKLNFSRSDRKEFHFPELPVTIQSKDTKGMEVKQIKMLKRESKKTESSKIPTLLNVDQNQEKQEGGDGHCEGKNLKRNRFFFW

Row | SMILES | inhibition [1] | inhibition [2] | inhibition [3] | inhibition [4] | inhibition [5] | inhibition [6] | inhibition [7] | inhibition [8] | inhibition [9] | inhibition [10] | inhibition [11] | inhibition [12]
1 | CN1CCN(c2ccc(-c3cnc4c(c3)N(Cc3cc(Cl)ccc3Cl)CCN4)cn2)CC1 | 84% | < 50% | < 50% | < 50% | < 50% | < 50% | < 50% | < 50% | < 50% | < 50% | < 50% | < 50%
2 | CN1CCN(c2ccc(-c3cnc4c(c3)N(Cc3cc(Cl)ccc3C(F)(F)F)CCN4)cn2)CC1 | 75% | < 50% | < 50% | < 50% | < 50% | < 50% | < 50% | < 50% | < 50% | < 50% | < 50% | < 50%
3 | CN1CCN(c2ccc(-c3cnc4c(c3)N(Cc3c(F)ccc(F)c3Cl)CCN4)cn2)CC1 | < 50% | < 50% | < 50% | 82% | < 50% | < 50% | < 50% | < 50% | < 50% | < 50% | 82% | < 50%
4 | O=C(c1ccc(-c2cnc3c(c2)N(Cc2cc(Cl)ccc2C(F)(F)F)CCN3)cc1)N1CCC(N2CCCC2)CC1 |  | < 50% |  | < 50% | < 50% | < 50% | < 50% |  | < 50% |  |  | < 50%
5 | COC1CCN(C(=O)c2ccc(-c3cnc4c(c3)N(Cc3cc(Cl)ccc3C(F)(F)F)CCN4)cc2)CC1 |  | < 50% |  | < 50% | < 50% | < 50% | < 50% |  | < 50% |  |  | < 50%
6 | FC(F)(F)c1ccc(Cl)cc1CN1CCNc2ncc(-c3ccnc(N4CCNCC4)c3)cc21 | 99% | 66% | < 50% | < 50% | < 50% | < 50% | < 50% | < 50% | < 50% | < 50% | 86% | < 50%
7 | CN1CCN(c2ccc(-c3cnc4c(c3)N(Cc3cc(F)ccc3F)CCN4)cn2)CC1 | 89% | < 50% | < 50% | < 50% | < 50% | < 50% | < 50% | < 50% | < 50% | < 50% | < 50% | < 50%
8 | O=C(c1ccc(-c2cnc3c(c2)N(Cc2cc(Cl)ccc2C(F)(F)F)CCN3)cc1)N1CCCCC1 |  | < 50% |  | < 50% | < 50% | < 50% | < 50% |  | < 50% |  |  | < 50%
9 | CC(=O)N1CCN(c2cc(-c3cnc4c(c3)N(Cc3cc(Cl)ccc3C(F)(F)F)CCN4)ccn2)CC1 | 92% | < 50% | < 50% | < 50% | < 50% | < 50% | < 50% | < 50% | < 50% | < 50% | < 50% | < 50%
10 | O=C(O)c1ccc(-c2cnc3c(c2)N(Cc2cc(Cl)ccc2C(F)(F)F)CCN3)cc1 |  | < 50% |  |  | < 50% | < 50% | < 50% |  | < 50% |  |  | < 50%
